# Experimental data as given in ChEMBL document CHEMBL4406905, “The adduct formation between the thioguanine-polyamine ligands and DNA with the AP site under UVA irradiated and non-irradiated conditions” (Bioorg Med Chem, 2019).
# Activity calls are given as the source filed them. The calls are words filed in the database; no cut-off is given here.
# Key:
# [1] = Binding affinity to A-F-C/T-A-G duplex DNA (unknown origin) assessed as change in melting temperature at 10 uM by UV-Vis spectrophotometric analysis (reference value: 33.6 +/- 0.2 degC)
# [2] = Binding affinity to A-F-C/T-G-G duplex DNA (unknown origin) assessed as change in melting temperature at 10 uM by UV-Vis spectrophotometric analysis (reference value: 34.4 +/- 0.2 degC)
# [3] = Binding affinity to A-F-C/T-T-G duplex DNA (unknown origin) assessed as change in melting temperature at 10 uM by UV-Vis spectrophotometric analysis (reference value: 33.0 +/- 0.4 degC)
# [4] = Binding affinity to A-F-C/T-C-G duplex DNA (unknown origin) assessed as change in melting temperature at 10 uM by UV-Vis spectrophotometric analysis (reference value: 30.7 +/- 0.3 degC)
# [5] = Binding affinity to C-F-A/G-C-T duplex DNA (unknown origin) assessed as change in melting temperature at 10 uM by UV-Vis spectrophotometric analysis (reference value: 32.0 +/- 0.4 degC)
# [6] = Binding affinity to A-F-A/T-C-T duplex DNA (unknown origin) assessed as change in melting temperature at 10 uM by UV-Vis spectrophotometric analysis (reference value: 29.9 +/- 0.3 degC)
# [7] = Binding affinity to A-T-C/T-A-G duplex DNA (unknown origin) assessed as change in melting temperature at 10 uM by UV-Vis spectrophotometric analysis (reference value: 52.0 +/- 0.1 degC)
# [8] = Binding affinity to A-C-C/T-G-G duplex DNA (unknown origin) assessed as change in melting temperature at 10 uM by UV-Vis spectrophotometric analysis (reference value: 54.8 +/- 0.0 degC)
# [9] = Binding affinity to A-A-C/T-T-G duplex DNA (unknown origin) assessed as change in melting temperature at 10 uM by UV-Vis spectrophotometric analysis (reference value: 52.1 +/- 0.1 degC)
# [10] = Binding affinity to A-G-C/T-C-G duplex DNA (unknown origin) assessed as change in melting temperature at 10 uM by UV-Vis spectrophotometric analysis (reference value: 48.5 +/- 0.1 degC)
# [11] = Binding affinity to C-G-A/G-C-T duplex DNA (unknown origin) assessed as change in melting temperature at 10 uM by UV-Vis spectrophotometric analysis (reference value: 55.2 +/- 0.1 degC)
# [12] = Binding affinity to A-G-A/T-C-T duplex DNA (unknown origin) assessed as change in melting temperature at 10 uM by UV-Vis spectrophotometric analysis (reference value: 50.3 +/- 0.1 degC)
# [13] = Photo-activated binding affinity to A-F-C/T-C-G duplex DNA (unknown origin) at 100 uM measured for 24 hrs by HPLC analysis
# How it was run: (§1)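 Duplex at 10 µM (F = tetrahydrofuran AP analogue) with 100 µM ligand in 10 mM HEPES-NaOH pH 7.0, 5 mM DTT and 100 mM NaCl. Irradiated with UVA (4 W, 365 nm) at rt. Analysed by reversed-phase C18 HPLC at 50 °C with 254 nm detection, TEAA pH 7.0/MeCN gradient. Product peak identified by MALDI-TOF MS.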
# [14] = Induction of DNA cleavage in 5'-FAM-DNA1(U)/DNA2(C) duplex DNA (unknown origin) assessed as formation of DNA8 at 10 uM by fluorescence based PAGE analysis
# How it was run: (§2)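 DNA1(U)/DNA2(X) was annealed 5 min at 70 °C and treated with uracil-DNA glycosylase (0.2 unit/µl, pH 7.4, 37 °C, 15 min) to form the AP site. The 100 nM duplex was re-annealed in 10 mM HEPES-NaOH pH 7.0 with 100 mM NaCl, then incubated with 10 µM ligand at 37 °C for 5–300 min. Reactions were quenched with urea/EDTA loading buffer on ice. Products were run on 12% denaturing PAGE (8 M urea), imaged by 5'-FAM fluorescence, and band ratios (%) quantified.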
# [15] = Induction of DNA cleavage in 5'-FAM-DNA1(U)/DNA2(A) duplex DNA (unknown origin) assessed as formation of DNA8 at 10 uM by fluorescence based PAGE analysis; how it was run: as §2
# [16] = Induction of DNA cleavage in 5'-FAM-DNA1(U)/DNA2(A) duplex DNA (unknown origin) assessed as change in formation of DNA4 at 10 uM by fluorescence based PAGE analysis; how it was run: as §2
# [17] = Induction of DNA cleavage in 5'-FAM-DNA1(U)/DNA2(C) duplex DNA (unknown origin) assessed as formation of beta elimination production DNA4 at 10 uM measured for 5 hrs by fluorescence based PAGE analysis; how it was run: as §2
# [18] = Induction of DNA cleavage in 5'-FAM-DNA1(U)/DNA2(C) duplex DNA (unknown origin) assessed as formation of delta elimination production DNA7 at 10 uM measured for 5 hrs by fluorescence based PAGE analysis; how it was run: as §2
# [19] = Induction of DNA cleavage in 5'-FAM-DNA1(U)/DNA2(C) duplex DNA (unknown origin) assessed as formation DNA8 at 10 uM measured for 5 hrs by fluorescence based PAGE analysis; how it was run: as §2
# [20] = Induction of DNA cleavage in 5'-FAM-DNA1(U)/DNA2(A) duplex DNA (unknown origin) assessed as formation of beta elimination production DNA4 at 10 uM measured for 5 hrs by fluorescence based PAGE analysis; how it was run: as §2
# [21] = Induction of DNA cleavage in 5'-FAM-DNA1(U)/DNA2(A) duplex DNA (unknown origin) assessed as formation of delta elimination production DNA7 at 10 uM measured for 5 hrs by fluorescence based PAGE analysis; how it was run: as §2
# [22] = Induction of DNA cleavage in 5'-FAM-DNA1(U)/DNA2(A) duplex DNA (unknown origin) assessed as formation DNA8 at 10 uM measured for 5 hrs by fluorescence based PAGE analysis; how it was run: as §2
# [23] = Induction of DNA cleavage in 5'-FAM-DNA1(U)/DNA2(C) duplex DNA (unknown origin) assessed as increase in slower moving bands at 10 uM measured after 1 hr by fluorescence based PAGE analysis
# [24] = Photo-activated binding affinity to A-F-C/T-A-G duplex DNA (unknown origin) at 100 uM measured for 24 hrs by HPLC analysis; how it was run: as §1
# [25] = Photo-activated binding affinity to A-F-C/T-C-G duplex DNA (unknown origin) assessed as induction of photo reaction at 100 uM measured for 3 hrs by HPLC analysis; how it was run: as §1
# [26] = Photo-activated binding affinity to A-F-C/T-G-G duplex DNA (unknown origin) at 100 uM measured for 24 hrs by HPLC analysis; how it was run: as §1
# [27] = Photo-activated binding affinity to A-F-C/T-T-G duplex DNA (unknown origin) at 100 uM measured for 24 hrs by HPLC analysis; how it was run: as §1
# [28] = Photo-activated binding affinity to C-F-A/G-C-T duplex DNA (unknown origin) at 100 uM measured for 24 hrs by HPLC analysis; how it was run: as §1
# [29] = Photo-activated binding affinity to A-F-A/T-C-T duplex DNA (unknown origin) at 100 uM measured for 24 hrs by HPLC analysis; how it was run: as §1
# [30] = Induction of DNA cleavage in 5'-FAM-DNA1(U)/DNA2(C) duplex DNA (unknown origin) assessed as formation of beta elimination production DNA4 at 10 uM measured for 30 min by fluorescence based PAGE analysis; how it was run: as §2
# [31] = Induction of DNA cleavage in 5'-FAM-DNA1(U)/DNA2(C) duplex DNA (unknown origin) assessed as formation of delta elimination production DNA7 at 10 uM by fluorescence based PAGE analysis; how it was run: as §2
ΔTm [1] [°C],ΔTm [2] [°C],ΔTm [3] [°C],ΔTm [4] [°C],ΔTm [5] [°C],ΔTm [6] [°C],ΔTm [7] [°C],ΔTm [8] [°C],ΔTm [9] [°C],ΔTm [10] [°C],ΔTm [11] [°C],ΔTm [12] [°C],Activity [13],Activity [15],Activity [16],Activity [17],Activity [18],Activity [19],Activity [20],Activity [21],SMILES,further results
2.8,3.8,3.1,4.2,4.1,3.3,0.6,1,0.7,0.6,0.9,0.6,Active,Active,Active,Active,Active,Active,Active,Active,NCCCNCCCNCCCCCn1cnc2c(=S)[nH]c(N)nc21,Activity [14]: Active; Activity [22]: Active
–,–,–,–,–,–,–,–,–,–,–,–,–,–,–,–,–,–,–,–,NCCCNCCCNCCCn1cnc2c(=O)[nH]c(N)nc21,Activity [23]: inactive
2.3,1.6,1.2,5.4,3.5,1.8,0.5,0.5,0.2,0.7,0.4,0.7,Active,Active,Active,Active,Active,Active,Active,Active,NCCCNCCCNCCCn1cnc2c(=S)[nH]c(N)nc21,Activity [24]: inactive; Activity [25]: Active; Activity [26]: inactive; Activity [27]: inactive; Activity [28]: inactive; Activity [29]: inactive; Activity [30]: Active; Activity [31]: Active; Activity [22]: Active; Activity [23]: Active
